# Screening data (PubChem)
# FLuc stim CS: firefly luciferase counter-screen for stimulation assays. P08659. ATPlite luciferase biochemical, luminescence, 10 min; 0 = ATP-free wells, 1 = DMSO control. activation factor at 10 µM. 200,000 tested, under 10 active. AID 1027;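 active = luciferase activation factor, scaled between plate controls, of at least 2 with compound at 10 µM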
# Target sequence (P08659 whole entry, looked up): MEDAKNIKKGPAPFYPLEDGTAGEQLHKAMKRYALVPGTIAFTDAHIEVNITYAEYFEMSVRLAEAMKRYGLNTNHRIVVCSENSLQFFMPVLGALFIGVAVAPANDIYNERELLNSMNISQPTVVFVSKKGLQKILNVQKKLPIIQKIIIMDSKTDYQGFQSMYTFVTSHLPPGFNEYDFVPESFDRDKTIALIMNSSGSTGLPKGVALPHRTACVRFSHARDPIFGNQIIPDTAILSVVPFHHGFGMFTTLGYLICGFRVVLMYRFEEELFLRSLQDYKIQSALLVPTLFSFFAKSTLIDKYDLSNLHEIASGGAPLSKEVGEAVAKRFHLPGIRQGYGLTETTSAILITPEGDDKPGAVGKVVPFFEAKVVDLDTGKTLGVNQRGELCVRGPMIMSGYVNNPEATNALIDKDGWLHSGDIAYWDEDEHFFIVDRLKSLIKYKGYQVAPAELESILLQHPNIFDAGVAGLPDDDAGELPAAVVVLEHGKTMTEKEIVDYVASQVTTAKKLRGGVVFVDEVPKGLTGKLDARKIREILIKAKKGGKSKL
#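 System: luciferase plus luciferin reagent, cell-free; medium: PBS as buffer for the ATP substrate; dosing: test compounds dosed from 2 mM stocks in 100% DMSO; timing: 10 min post-reagent at room temperature; measured by: luminescence measurement of luciferase light output; evaluation: luciferase activation, seen as luminescence increase over controls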
# C8 TRAIL sens: caspase-8 TRAIL sensitization. NB7+C8 cells + TRAIL, ATPlite viability luminescence. inhibition (viability loss, TRAIL sensitization), % at 10 µM. 360,000 tested, 1% active. AID 624354;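 active = compounds causing at least 50% loss of cell viability in the single-dose screen, relative to plate controls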
# FLuc inh counter: counter-screen for luciferase assay inhibitors: firefly luciferase inhibition. AID 1006. ATPLite firefly luciferase biochemical luminescence, 10 min. P08659. 200,000 tested, 1.5% active. inhibition, % at 10 µM;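 active = inhibition above about 50% when tested at 10 µM, limit read from the data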
# STAT3 blocker: STAT3 signaling inhibition; U3A cells, IL-6 STAT3-luciferase reporter, luminescence; host cell line lacks STAT1; inhibition, % at 5.5 µM; 190,000 tested, 0.89% active; AID 862;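 active = inhibition above the mean inhibition across all screened compounds plus 3 SD, cut at about 44% in these data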;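 also: 0% = DMSO only wells and 100% = 100 µM nifuroxazide control wells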
# HSP90 refold inh: blocks HSP90-mediated luciferase refolding in reticulocyte lysate; inhibition, % at 5.6 µM; Rabbit reticulocyte lysate, luciferase refolding luminescence, 3 h; 290,000 tested, 0.91% active;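 active = inhibition above the screen-wide mean plus 3 SD, computed separately per campaign, cut at about 16% in these data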;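 also: 0% = DMSO wells and 100% = 60 µM geldanamycin wells; inhibitors lower the luminescence because luciferase stays unfolded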
# PPC-1+TRAIL kill: PPC-1 cancer cell killing with TRAIL present | PPC-1 cells + TRAIL, ATPLite viability luminescence | cell killing (% activity), % at 4 µM or 5 µM | 220,000 tested, 0.41% active | AID 1443;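 active = cell killing above 50% in the first pass at 4 µM, then a duplicate retest at 5 µM averaging 50% or more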;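 also: plate controls were cells with TRAIL plus DMSO for no effect and medium-only wells lacking cells for full effect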
# PPC-1 tox: kills PPC-1 cells; 1,200 tested, 50% active; cytotoxicity, % at 5 µM; AID 1447; PPC-1 viability, ATPlite luminescence, overnight; shares compounds with PPC-1+TRAIL kill;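 active = reconfirmed compounds whose average cytotoxicity reaches 50% or more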;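 also: 0% = DMSO-treated cells and 100% = wells holding medium but no cells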
# HSP90 inh confirm: confirmation of HSP90 inhibitors; rabbit reticulocyte lysate, luciferase refolding luminescence, 3 h; 2,300 tested, 64% active; shares compounds with HSP90 refold inh; AID 1846; inhibition, % at 5.9 µM; in the data active = inhibition above about 18%;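 also: 0% = vehicle wells and 100% = reference inhibitor wells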
# luciferase ctr: firefly luciferase inhibition, HSP90 counter-screen. shares compounds with HSP90 refold inh. purified native firefly luciferase, luminescence. inhibition, % at 5.9 µM. 2,300 tested, 48% active;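 active = inhibition above the mean inhibition of all tested sample wells plus 3 SD, cut at about 10% in these data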;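 also: 0% = DMSO with luciferase and 100% = wells lacking luciferase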
# Active calls of the source: *; x = no result given. Rows were chosen to be rich in hits. Some 2.2% of all compounds tested hit in one or more screens of this group.
SMILES,FLuc stim CS,C8 TRAIL sens,FLuc inh counter,STAT3 blocker,HSP90 refold inh,PPC-1+TRAIL kill,PPC-1 tox,HSP90 inh confirm,luciferase ctr
COc1ccccc1N1C(N)=NC(N)=NC1(C)C,1.1,-1,-6,5,-3,19,x,x,x
Cc1cc(C(=O)Nc2ccc(Cl)cc2)c(C)n1-c1ccccc1,x,83*,x,x,81*,83*,79*,81*,80*
CCOc1ccc(OCC(=O)Nc2nccs2)cc1,0.2,66*,83*,95*,54*,47,52*,77*,70*
Cc1nc2c(OCCOc3ccc(F)cc3)cccn2c1N(C)C(=O)CCC1CCCC1,x,10,x,x,x,x,x,x,x
C/C(=N\NC(=O)c1ccc(CSc2nncn2C)cc1)c1cccs1,0.5,19,47,0,0,32,x,x,x
CCOC(=O)C1CCN(C(=O)CCc2c(C)nc3cc(-c4ccccc4)nn3c2C)CC1,1.1,15,-6,24,-1,5,x,x,x
CCc1nnc(NC(=O)CSc2nnc(C3CC3)n2C)s1,x,11,x,x,-3,x,x,x,x
S=C(NCc1cccnc1)c1ccccc1,x,-21,x,x,19*,x,x,0,-2
Nc1ccc2nc(-c3ccccc3)sc2c1,0.1,76*,90*,64*,37*,68*,68*,72*,68*
COc1ccc(-c2cc(C(=O)O)c(C)o2)cc1OC,0.9,-3,10,40,76*,-12,x,90*,65*
Cc1c(NC(=O)c2ccc(-c3ccccc3)cc2)cccc1C(=O)O,x,6,x,x,75*,13,x,81*,63*
COc1ccc(-c2cn(Cc3ccc4c(c3)C(=O)c3ccccc3C4=O)nn2)cc1,x,-14,x,x,-1,x,x,x,x
Cc1ccc(Cn2ncc3c(N4CCN(C)CC4)ncnc32)cc1,1,14,-2,11,-4,22,x,x,x
c1ccc(CSCc2cn3ccccc3n2)cc1,1,3,3,5,5,-4,-6,x,x
COc1ccc(C(=O)Sc2nncc3ccccc23)cc1,1,1,-2,4,0,10,7,x,x
CC(=O)N(CCN1CCOCC1)Cc1cc2cc3c(cc2nc1Cl)OCO3,1,-2,-1,-4,24*,14,x,-7,-8
Cc1cc(C)cc(OCC(=O)NC2=NCCS2)c1,1.1,3,-9,7,-1,-3,0,x,x
COC(=O)c1ccc(Nc2nc3ccc(C)cc3n3cnnc23)cc1,x,-7,x,x,38*,x,x,42*,10*
NNC(=O)C1CC(O)CN1S(=O)(=O)c1ccc2ccccc2c1 (stereo unspecified),x,-4,x,x,x,x,x,x,x
Cc1cccc(C(=O)Nc2nc(C)c(C(=O)Nc3ccc4c(c3)CCC4)s2)c1,0.9,-43,8,-12,80*,20,x,83*,15*
O=C(CCCc1ccccc1)c1ccc2c(c1)OCCO2,0,87*,95*,108*,77*,80*,84*,97*,94*
CCCc1ccc(-c2ccc(C(=O)O)cc2)nc1,0.8,11,23,23,50*,11,x,56*,26*
CC(C)Oc1ccc(Br)cc1/C=N\NC(N)=S,1,4,-1,4,-3,6,x,x,x
O=S1(=O)c2cccc3cccc(c23)N1Cc1ccc(-c2nnco2)cc1,1.1,8,-8,6,2,1,4,x,x
Cc1ccc(NC(=O)c2cc(C)n(-c3ccccc3)c2C)cc1,0,93*,95*,88*,75*,77*,x,85*,83*
SMILES,FLuc stim CS,C8 TRAIL sens,FLuc inh counter,STAT3 blocker,HSP90 refold inh,PPC-1+TRAIL kill,PPC-1 tox,HSP90 inh confirm,luciferase ctr
c1ccc2c(c1)CCN(c1nc3cc4c(cc3s1)OCCO4)C2,0.1,75*,89*,88*,54*,84*,84*,73*,74*
Cc1ccc(C(=O)O/N=C(\N)c2ccccc2)c(Cl)c1,x,94*,x,x,56*,81*,80*,80*,87*
O=C(c1cc(C2CC2)nc2ccccc12)N1N=C(C(F)F)CC1(O)C(F)F (stereo unspecified),1,-10,-2,-7,-2,-2,x,x,x
CN(Cc1ccccc1F)C(=O)c1ccccc1Sc1ccccc1C#N,x,6,x,x,-1,x,x,x,x
Cc1ccc2nc(-c3ccc(N)cc3)sc2c1,x,83*,x,x,50*,81*,82*,69*,66*
O=C(N/N=C/c1cccs1)c1n[nH]c2c1CCCC2,x,74*,x,x,36*,56*,46,77*,71*
COc1cccc(CNC(=O)COC(=O)CCCNC(=O)c2ccc(Cl)cc2)c1,x,-5,x,x,x,x,x,x,x
Cn1c(C(=O)NN)cc2cc(OCc3ccccc3)ccc21,x,-3,x,x,x,x,x,x,x
O=C(C(=O)c1cccnc1)c1cccnc1,x,-3,x,x,20*,16,x,-2,-7
CCN(CCO)c1ccc(N=Nc2cc(C)[nH]n2)cc1,x,86*,x,x,57*,77*,78*,76*,68*
COc1cc(/C=N/Nc2ccc(Cl)c(C(=O)O)c2)ccc1OC(=O)c1ccc(F)cc1,x,-10,x,x,60*,x,x,73*,-17
CCCCCN=Cc1c(C)[nH]n(-c2nc3ccccc3s2)c1=O,0.5,84*,52*,33,26*,91*,91*,12,1
O=C(NCCc1ccccc1F)C(=O)Nc1nccs1,1,10,-1,4,2,0,-1,x,x
CCCCCCCCCn1ccc(=N)cc1,x,32,x,x,-4,-5,-9,x,x
COC(c1ccccc1)c1nc2ccccc2[nH]c1=O (stereo unspecified),x,-12,x,x,2,x,x,x,x
O=C(O)CCn1cc(/C=C/C(=O)c2ccc(Cl)cc2)c(-c2ccc(Br)cc2)n1,1,0,-4,28,-6,11,x,x,x
CC(C)(C)c1nc2scc(-c3ccc(Cl)cc3)c2c(=O)o1,1.1,13,-6,8,8,-5,-2,x,x
O=C(/C=C\Nc1ccccn1)c1ccccc1,0.1,56*,89*,85*,39*,55*,54*,74*,70*
Cc1ccnc(N/C=C/C(=O)c2ccc(Br)cc2)c1,x,44,x,x,9,x,x,x,x
CC(=O)N(c1ccc(C)cc1)S(=O)(=O)c1ccc(Cl)cc1,1,-2,-5,21,1,5,x,x,x
O=C(Cc1ccc(NC(=O)C2CCN(C(=O)c3ccccc3)CC2)cc1)Nc1cccc(C(=O)N2CCCCC2)c1,x,4,x,x,x,x,x,x,x
